WT yeast gro inh: growth inhibition of WT strain, primary screen, mitochondrial fusion inhibitor project, WT and mutant strains, chemical genetic. mitochondrial fusion phenotypic screen. inhibition, % at 10 µM. hit rate 2.1% among 190,000. AID 1362, 2008; in the data active = inhibition above about 58%; tested in S. cerevisiae
Yeast life ext: compounds extending yeast replicative lifespan, primary screen, S. cerevisiae, OD615; S. cerevisiae growth with nicotinamide; deaD strain in restrictive glucose medium; inhibition of the nicotinamide effect, % at 10 µM; hit rate 0.68% among 130,000;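 active = inhibition above a set limit, placed 3 SD over the median of all compounds, cut at about 26% in these data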
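Buffer or medium: CSMM-D glucose medium, restrictive; test system: modified budding yeast, DeaD strain; compound: single dose 10 µM compound, 0.25% DMSO; schedule: culture preincubation 4 h, compound exposure 48 h, both 30 °C; detection: optical density (absorbance) at 615 nm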
RAM inhibit: inhibitors of the yeast RAM network, primary screen, dse1pr::URA3 reporter, 5-FOA selection. inhibition, % at 50 µM. AID 868, 2007. S. cerevisiae dse1pr::URA3 reporter, 5-FOA growth OD615, 2 d; analog-sensitive cbk1-as2 kinase mutant strain. hit rate 1.8% among 190,000;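 active = inhibition above a set limit, 3 SD over mean compound inhibition, cut at about 8.4% in these data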;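 note: inhibition rescues growth on 5-FOA so higher OD means more RAM inhibition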
BB579 growth dn: growth inhibitors of yeast BB579 in restrictive medium, primary screen, yeast lifespan-shortening project, S. cerevisiae; AID 804, 2007; hit rate 0.51% among 140,000; OD615, 48 h; inhibition, % at 10 µM;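 active = inhibition above a set limit, 3 SD over the mean compound inhibition, cut at about 44% in these data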
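Assay system: S. cerevisiae DeaD strain BB579 yeast. Medium: CSMM-D restrictive synthetic medium containing dextrose (glucose). Times: 4 h cell preincubation, 48 h compound exposure, 30 °C humidified. Signal: OD615 turbidity measurement. Benchmarks: positive control amphotericin B 10 µg/mL.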
Each line names hits and unclear results; the compound was inactive in the other large screens. Most compounds without a hit are left out; they make up all but 4.3% or so of the library.

COC(=O)c1sccc1NC(=O)c1cc(OC)cc(OC)c1	none (no result: Yeast life ext)
Cn1c(CCCOc2ccc(Cl)cc2Cl)nnc1SCC(=O)Nc1ccc(F)c(Cl)c1	RAM inhibit 9.0
CCOc1ccc(-c2cc(NC(=O)Cn3ncc4c3-c3ccccc3OC4)on2)cc1OCC	none
Cc1cc(OCc2ccc(C(=O)NN=C3CCCC3)cc2)ccc1Cl	BB579 growth dn 96.9
COc1ccc(NS(=O)(=O)c2ccc3c(c2)Cc2ccccc2-3)cn1	WT yeast gro inh 60.0
CCC1SC2=NC(C)=C(C(=O)OC)C(c3ccc(C)cc3)N2C1=O (centres undefined)	none
CCCCNC(=O)CNC(=S)N(Cc1ccccc1)Cc1cccs1	none (no result: Yeast life ext, BB579 growth dn)
COc1cccc(/C=N/N=C(\N)c2nonc2N)c1O	none (no result: Yeast life ext, BB579 growth dn)
COc1cc(OC)cc(C(=O)N2CCC(n3c(C)nc4cc(F)ccc43)CC2)c1	WT yeast gro inh 69
Cc1onc(-c2ccccc2Cl)c1C(=O)NC(=S)Nc1ccccc1F	WT yeast gro inh 70.5, RAM inhibit 11.2 (no result: Yeast life ext, BB579 growth dn)
Cc1cccc(N(CC(=O)N/N=C/c2cc([N+](=O)[O-])ccc2Cl)S(C)(=O)=O)c1C	none
Cc1ccc(S(=O)(=O)Nc2ccc(-c3csc(-c4ccccc4)n3)cc2)cc1	none
Cc1cc(C(=O)COc2ncnc3sccc23)c(C)n1C	Yeast life ext 35
CCCCNc1cnn(-c2ccccc2)c(=O)c1Cl	none (no result: Yeast life ext, BB579 growth dn)
CCOc1ccc(NC(=O)c2nn(-c3ccc(OC)cc3OC)c(=O)c3ccccc23)cc1	none (no result: Yeast life ext, BB579 growth dn)
COC(=O)c1c(NC(C)=O)sc(Cc2ccccc2)c1C	none
CCOc1ccc(N2C(=O)CC(Sc3nc(-c4cccs4)cc(C(F)(F)F)c3C#N)C2=O)cc1 (centres undefined)	RAM inhibit 10.8
O=C1CNC(=O)/C1=C\c1ccc(O)cc1	none
CCc1ccc(OCc2n[nH]c(=S)n2Cc2ccccc2)cc1	WT yeast gro inh 65 (no result: Yeast life ext, BB579 growth dn)
Cc1ccc(NC(=S)NC(=O)c2c(-c3ccccc3Cl)noc2C)cc1	none
S=c1[nH]nc(COc2ccccc2)n1Cc1ccccc1	none
CCOC(=O)C1=NN(c2ccccc2)C2=NC(C)=C(C(=O)OC)C(c3ccc(C)cc3)N12 (centres undefined)	WT yeast gro inh 70.4
Cc1cccc(C)c1N1CCN(c2ccc3nnc(C(F)(F)F)n3n2)CC1	WT yeast gro inh 77.6
CCOc1ccc(C(C(=O)NC2CCCC2)N(Cc2ccccc2)C(=O)c2nsc(Cl)c2Cl)cc1 (centres undefined)	WT yeast gro inh 62
Nc1[nH]n2c(=O)c3c(nc2c1N=Nc1ccccc1)CCCC3	WT yeast gro inh 80
COc1ccc(N(C(=O)C(C)C)S(=O)(=O)c2cccc([N+](=O)[O-])c2)cc1	none (no result: Yeast life ext, BB579 growth dn)
Cc1cc(-n2cnnn2)ccc1C(C)C	none (no result: Yeast life ext, BB579 growth dn)
O=C(COc1ccccc1-c1ccccc1)NCc1cccc(Cl)c1	WT yeast gro inh 77.7
NC(CSCc1cccc(Br)c1)C(=O)O (centres undefined)	none (no result: Yeast life ext, BB579 growth dn)
CCCn1c(=O)c(C(=O)OCC)c(O)c2cc(Br)ccc21	RAM inhibit 9.8 (no result: Yeast life ext, BB579 growth dn)
O=C(/C=C/c1ccccc1Cl)c1ccccc(=O)c1O	BB579 growth dn 99
Cc1ccc(C(=O)N2CCCC(c3ccc(Cl)cc3)=N2)cc1	none (no result: Yeast life ext, BB579 growth dn)
COC(=O)c1ccc(Oc2coc3cc(OCc4ccc([N+](=O)[O-])cc4)ccc3c2=O)cc1	none
CC1(C)CC(=O)c2cc(NC(=O)c3ccc(F)cc3)c(=O)oc2C1	none (no result: Yeast life ext, BB579 growth dn)
CC1Cc2ccccc2N1C(=O)c1cc2sccc2n1Cc1ccc(F)cc1 (centres undefined)	none (no result: Yeast life ext)
Cn1c(=O)[nH]c(=O)c2c1nc(N1CCCCC1)n2CC(O)CN1CCCCC1 (centres undefined)	Yeast life ext 45
O=C1CC(c2cccc(Cl)c2)CC(O)=C1C=Nc1cccc(Cl)c1 (centres undefined)	WT yeast gro inh 81, Yeast life ext 29
Cc1cc(C)c2sc(N(CCCN(C)C)C(=O)COc3ccc(Cl)cc3)nc2c1	WT yeast gro inh 89 (no result: Yeast life ext, BB579 growth dn)
Cc1ccn2c(NC3CCCC3)c(-c3ccncc3)nc2c1	none (no result: Yeast life ext, BB579 growth dn)
CSc1nc2cc(Oc3cccc(Cl)c3Cl)c(Cl)cc2[nH]1	WT yeast gro inh 85.5 (no result: Yeast life ext, RAM inhibit, BB579 growth dn)
COc1ccc(-c2nc(N)ncc2-c2csc(C)n2)c(O)c1	none
O=C(CSc1oc(-c2cccs2)nc1S(=O)(=O)c1ccc(F)cc1)NCC1CCCO1 (centres undefined)	RAM inhibit 9.1
O=C(O)c1ccc(-c2nc(-c3ccc(Cl)c(Cl)c3)cs2)cc1	WT yeast gro inh 74.8 (no result: Yeast life ext, BB579 growth dn)
CC(=O)N(C(C)=O)c1c(C#N)c(C)n(-c2ccccc2)c1C(=O)c1ccccc1	Yeast life ext 32
CC(C)OC(=O)/C(=C/c1ccc2c(c1)c1ccccc1n2C)NC(=O)c1ccccc1	none

High-throughput results: PubChem, SRMLSC
